Runt-SMMHC FRET: blocks binding of human RUNX1 Runt domain to CBFb-SMMHC; Cerulean-Runt/Venus-CBFb-SMMHC FRET ratio 530/480, 1 h; Q01196+Q13951; inhibition, % at 20 µM; actives 0.74% (n = 220,000); AID 1434;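 active = mean inhibition across duplicate retests at 20 µM reaching about 50%, limit read from the data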;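 note: 0% = DMSO wells and 100% = wells with excess untagged CBFb-SMMHC; inhibitors lower the FRET ratio by blocking Runt binding to CBFb-SMMHC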
PERK inh: blocks human PERK kinase; Q9NZJ5; CHO PERK-DD fusion, SEAP luminescence translation reporter; inhibition, % at 5.6 µM; actives 0.17% (n = 220,000); AID 1416;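 active = inhibition above the mean inhibition of all tested compounds plus 3 SD, set separately per screening campaign, cut at about 2.9% in these data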;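 note: PERK kinase domain activated by AP20187 dimerizer at 100 nM; 0% = DMSO with dimerizer and 100% = rapamycin at 8.4 µM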
Hck-Nef inh: blocks Nef-activated human Hck kinase | P08631 | Recombinant Hck-YEEI plus Nef, Z-Lyte FRET kinase assay | inhibition, % at 20 µM | actives 0.68% (n = 220,000) | AID 463187;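 active = Hck-Nef kinase inhibition above about 50%, limit read from the data; inactive = inhibition below that limit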;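 note: 0% = DMSO with Hck plus Nef and 100% = Hck alone without Nef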
Target sequence (P08631 whole entry, looked up): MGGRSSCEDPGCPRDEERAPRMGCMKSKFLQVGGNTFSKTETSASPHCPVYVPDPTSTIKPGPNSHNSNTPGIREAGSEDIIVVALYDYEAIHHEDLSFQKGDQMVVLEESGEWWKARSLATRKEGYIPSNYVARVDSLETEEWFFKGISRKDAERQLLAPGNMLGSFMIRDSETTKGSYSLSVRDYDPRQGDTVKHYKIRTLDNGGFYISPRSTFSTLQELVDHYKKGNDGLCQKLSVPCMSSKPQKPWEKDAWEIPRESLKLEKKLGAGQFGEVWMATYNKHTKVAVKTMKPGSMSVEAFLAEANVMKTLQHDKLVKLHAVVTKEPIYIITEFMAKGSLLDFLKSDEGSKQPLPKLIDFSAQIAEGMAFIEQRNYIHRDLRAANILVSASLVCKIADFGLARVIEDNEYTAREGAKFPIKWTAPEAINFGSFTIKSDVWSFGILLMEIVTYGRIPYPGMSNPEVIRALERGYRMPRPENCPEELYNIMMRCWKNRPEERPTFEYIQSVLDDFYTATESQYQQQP
Runt-CBFb FRET: inhibitors of human RUNX1 Runt domain binding to CBFb | inhibition, % at 20 µM | actives 0.46% (n = 220,000) | Q01196+Q13951 | AID 1496 | Cerulean-Runt/Venus-CBFb FRET ratio 530/480, 1 h;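 active = inhibition over about 50% at 20 µM in the single-dose screen, limit read from the data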;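 note: 0% = DMSO wells and 100% = excess unlabeled CBFb competitor control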
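Assay system: Cerulean-Runt domain fusion protein, energy donor; Signal: fluorescence energy transfer, 422 nm excitation, 530/480 nm emission; Timing: 1 h compound exposure, room temperature; Control set: unlabeled CBFb; Medium: Tris buffer pH 7.5 with salts and BSA; Compound: single test concentration of 20 µM, 1% DMSO final; Probe or stimulus: Venus-CBFb 100 nM.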
eIF4E-4G inh: inhibitors of eIF4E and eIF4G interaction in translation initiation | inhibition, % at 21.7 µM | P63073+Q04637 | AID 782 | TR-FRET eIF4E-eIF4GI(517-606) binding, 2 h | actives 0.37% (n = 220,000);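 active = inhibition above about 30%, limit read from the data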;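 note: 0% = full FRET control wells and 100% = background wells lacking eIF4GI fragment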
RanGTP-Impb inh: inhibitors of RanGTP-importin-beta interaction, primary screen, biochemical, FRET, CFP-Ran, YFP-importin-beta, homogeneous; cell-free CFP-Ran/YFP-importin-beta FRET ratio; inhibition, % (concentration not given with the values); actives 1.1% (n = 300,000); AID 2216;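 active = more than half of the replicate wells show a fall in the fluorescence ratio signal beyond about 16%, limit read from the data, passing the limit was not always enough; inconclusive = exactly half of the replicate wells pass the set limit; inactive = fewer than half of replicates pass the limit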;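 note: 0% = DMSO wells and 100% = Ran loaded with GDP instead of GTP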
The depositor's hits bear a star; ? = inconclusive; · = no result given; [ ] = remark or other dose. An excerpt weighted towards active compounds, which were near 2.2% of everything screened.

SMILES | Runt-SMMHC FRET | PERK inh | Hck-Nef inh | Runt-CBFb FRET | eIF4E-4G inh | RanGTP-Impb inh
CCN(CC)S(=O)(=O)c1ccc(OC)c(NC(=O)Cc2cccs2)c1 | -2.2 | -1.4 | 29.5 | -1.9 | 34.0* | -0.9
O=C(CSc1nnnn1-c1ccc(F)cc1)Nc1ccc(N2CCOCC2)c(Cl)c1 | -2.1 | -0.6 | -1.7 | -0.3 | -1.2 | 3.7
CC(=O)N(C)/C=C1\Sc2ccccc2C1=O | 76.3* | 0.6 | 2.7 | 29.7 | -4.0 | ?
C=CCN1C(=O)/C(=C2/Sc3ccccc3N2C)SC1=Nc1ccccc1C | -2.2 | -0.7 | 1.3 | -2.4 | 12.2 | 1.3
CCN1C(=O)c2cccc3c(S(=O)(=O)NCc4ccccn4)ccc1c23 | 57.2 | -0.8 | -0.1 | -20.1 | -1.7 | 22.9*
COc1ccc2cc(CN(Cc3ccco3)C(=S)NCC3CCCO3)c(=O)[nH]c2c1 (stereo not drawn) | · | 0.6 | 15.5 | · | -2.8 | 0.8
CCn1c(/C=C/c2ccccc2)nc2ccccc21 | 0.7 | -1.2 | 1.2 | -3.6 | -3.7 | 3.5
CS(=O)(=O)NNC(=O)CN1C(=O)C2C3C=CC(C3)C2C1=O (stereo not drawn) | 3.0 | 0.7 | 23.7 | 0.1 | 2.5 | -1.1
Cc1cccc(S(=O)(=O)c2c(N)n(Cc3ccco3)c3nc4ccccc4nc23)c1 | · | -0.5 | 23.0 | 19.5 | -30.1 | 18.5*
Cc1ccc(N2C3=C(C(=O)CC(C)(C)C3)C(c3cn(C)nc3C)C3=C2CC(C)(C)CC3=O)cc1 | · | · | · | · | · | 25.6*
CC(C)(C)c1ccc(OCC(=O)NCc2ccco2)cc1 | 2.8 | -0.3 | 5.9 | 1.3 | 3.1 | ?
COc1ccc2c3c([nH]c2c1)C1CC2C(CC(O)C(OC)C2CO)CN1CC3 (stereo not drawn) | -24.8 | 4.1* | 22.1 | -4.3 | -2.6 | 0.8
CC(=O)C12CCCCC1CC1C3CC(C)C4(O)CC(=O)CCC4(C)C3CCC12C (stereo not drawn) | · | · | · | · | · | -2.5
Cc1cc(NC(=O)c2noc3c2CCc2ccccc2-3)n(-c2ccccc2)n1 | -4.0 | 0.1 | 0.7 | -1.6 | 76.5*[fluorescence artefact?] | 6.9
C/C(=N\NC(=O)Cc1cccn1C)c1ccco1 | -6.0 | 0.6 | 10.9 | 2.2 | 43.8* | -3.1
COC(OC)c1ccnc(-c2ccc(OC(C)=O)cc2)n1 | -0.6 | 1.5 | 21.6 | -1.0 | 2.2 | 2.4
COc1cc(/C=C2/C(=O)NN(c3ccc(C)c(Cl)c3)C2=O)cc([N+](=O)[O-])c1O | · | · | · | · | · | -3.8
CC(C)(C)Nc1c2ccccc2nc2ccccc12 | · | · | · | · | · | 28.1*
COc1ccc(OC)c(C2C(C(N)=O)=C(C)Nc3nc(-c4cccc(Cl)c4)nn32)c1 (stereo not drawn) | -5.4 | -0.6 | -0.6 | 22.2 | -3.3 | -2.2
Cc1ccc2nc3cc([N+](=O)[O-])cc([N+](=O)[O-])c3cc2c1 | -18.5 | 0.5 | 42.2 | · | 4.9 | ·
Cc1ccc(S(=O)(=O)N/N=C2/CC(=O)CC(C)(C)C2)cc1[N+](=O)[O-] | -1.6 | 1.4 | 30.4 | -0.5 | -11.0 | -5.9
Cn1nccc1C(=O)Nc1sc2c(c1C#N)CCCC2 | · | · | · | · | · | -2.8
O=C(O)C1CCCC2CN3CCc4c([nH]c5ccccc45)C3C(O)C21 (stereo not drawn) | · | · | · | · | · | 30.0*
Cc1nc2nc(-c3ccccc3)cn2nc1C | 60.5* | 1.1 | -0.2 | 45.6 | 10.4 | 111.3*
CN(C)CCNc1nc2sc3c(c2c(=O)n1-c1ccccc1)CCCCC3 | 1.1 | -1.5 | 15.9 | -1.4 | 79.0* | 2.9
SMILES | Runt-SMMHC FRET | PERK inh | Hck-Nef inh | Runt-CBFb FRET | eIF4E-4G inh | RanGTP-Impb inh
CCOc1ccc(C2OC34CCCCC3C(C#N)(C#N)C2(C#N)C(=N)O4)cc1OC (stereo not drawn) | 24.9 | 0.4 | 3.6 | 24.8 | -4.9 | 45.4*
Cc1ccc(NC2c3ncccc3C(=O)N2c2ccccc2C)cc1C (stereo not drawn) | -26.3 | -0.2 | -0.6 | 6.4 | 90.7*[fluorescence artefact?] | ?
CSCC(C)N1CCC(n2nccc2NC(=O)c2ccccc2C)CC1 (stereo not drawn) | · | · | · | · | · | 20.9*
CC(C)N1CCc2c(sc(NC(=O)c3cc4cc([N+](=O)[O-])ccc4s3)c2C(N)=O)C1 | -0.5 | 0.4 | 9.3 | -2.1 | 3.6 | 32.9*
O=C(CSc1nnc(-c2ccccc2)n1C1CCCCC1)Nc1ccc(S(=O)(=O)Nc2ccccn2)cc1 | 3.9 | 0.4 | 2.1 | -0.9 | 52.8* | -4.5
COCCOC(=O)c1cc(C(=O)c2cc(F)ccc2O)coc1=N | 119.8* | 0.7 | 5.2 | 40.1 | -1.7 | 31.5*
Cc1nn(CCC(=O)O)c2nc(-c3cccnc3)cc(C(F)(F)F)c12 | 1.8 | -0.1 | 1.8 | -3.3 | 10.8 | 1.7
O=C(O)CSc1nnc(Cc2ccccc2)n1Cc1ccccc1 | -3.2 | 0.9 | 1.4 | 0.9 | -3.7 | 2.6
O=C(COC(=O)c1cccnc1Nc1ccccc1F)NC1CC1 | -1.9 | 0.1 | -1.1 | 0.3 | 0.4 | 3.7
COc1cccc(C(=O)Nc2nc3c(s2)CN(C)CC3)c1 | 86.8* | 0.1 | 2.9 | · | 4.3 | 9.4
CCn1c(SCC(=O)Nc2ccc(S(=O)(=O)Nc3ccccn3)cc2)nnc1-c1ccncc1 | 0.4 | 1.3 | -7.0 | -1.3 | -3.7 | 0.7
CCOC(=O)c1cc2c(=O)n3ccccc3nc2n(Cc2ccco2)c1=NC(=O)c1ccccc1OCC | 87.5* | 0.1 | 20.2 | 73.5* | 3.3 | 0.6
O=c1oc2c(CN3CCOCC3)c(O)c(Cl)cc2c2c1CCCC2 | 41.9 | -0.3 | 79.7* | 104.6* | -1.4 | 85.3*
Cc1ccc(NC(=O)CCN2C(=O)c3ccccc3S2(=O)=O)cc1C | · | · | · | · | · | -5.7
CN1CCc2c(sc3c2C(=O)NC(c2ccc(-c4ccc(Cl)cc4)o2)N3)C1 (stereo not drawn) | 33.4 | 0.3 | 17.8 | 113.5* | -3.4 | 89.5*
Nc1cc2nc[nH]c2cc1N | 8.1 | 1.1 | 26.0 | -0.4 | 35.7* | -3.7
Cn1c(=O)n(Cc2ccccc2F)c(=O)c2c1nc1n2CCN1Cc1ccco1 | -0.5 | -0.6 | 3.7 | -0.5 | 0.4 | 4.2
Cc1ccc(N2CS(=O)(=O)/C(=C/N(C)C)C2=O)cc1 | -10.4 | -0.7 | -1.0 | -2.0 | 1.2 | 2.3
CCCCC[C@H](O)/C=C/[C@H]1[C@H](O)CC(=O)[C@@H]1CCCCCCC(=O)O | · | · | · | · | · | 2.6
O=C(O)C1Nc2c(cccc2C(F)(F)F)C2C=CCC12 (stereo not drawn) | · | · | · | · | · | -1.4
O=C(COc1ccc(/C=N/NC(=O)c2ccccc2O)cc1)Nc1ccccc1 | -7.3 | -0.5 | 22.6 | 0.3 | 9.3 | 4.4
COc1ccc(NS(=O)(=O)c2ccc(-c3ccccn3)s2)cc1 | · | · | · | · | · | -1.3
CCC(C)NC(=S)NNC(=O)c1ccncc1 (stereo not drawn) | -5.9 | 0.3 | 20.4 | 0.7 | -2.9 | 0.2
CCC(C)NC(=O)CC(C)C (stereo not drawn) | 0.3 | 1.0 | 17.4 | 1.8 | 4.7 | 1.4
CCc1ccc(CN2CCC(n3nccc3NC(=O)c3ccccc3Cl)CC2)cc1 | · | · | · | · | · | 3.8
Cc1noc(C(=O)NCC2CCCO2)c1Cl (stereo not drawn) | · | · | · | · | · | 23.3*

From PubChem BioAssay
